Rows were chosen to be rich in hits. Some 4.1% of all compounds tested hit in one or more screens of this group.
Redox H2O2 prof = compounds producing H2O2 with reducing agent – biochemical, NIH compound library profiling, artefact control for MLSCN library redox annotation, primary screen. DTT-dependent redox cycling H2O2, phenol red/HRP absorbance; 100% = 100 µM peroxide control, 0% = buffer. activation, % at 10 µM. actives 0.03% (n = 200,000);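 active means activation of at least 50% relative to the plate's high and low controls in the primary single-dose screen; inactive means activation below 50%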;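 further: compound incubated with DTT at 0.8 mM final as the reducing agent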
Dynein cargo inh = inhibitors of GR-EGFP nuclear translocation, primary screen, dynein cargo transport inhibitor project, imaging, high-content, 3617.4 mouse cells. test concentration mostly 20 µM; stimulated with dexamethasone, 1 µM; hits give low values. z-score, hits read low. actives 0.47% (n = 220,000);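 active means plate z-score of nuclear minus cytoplasmic receptor signal below a set negative limit, without overly bright fluorescence or cell loss, cut at about -3.5 in these data, passing the limit was not always enough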;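 further: z-score of nuclear minus cytoplasmic ring GR-EGFP intensity difference per well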
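Medium: Induction medium lacking tetracycline, stripped serum | Probe or stimulus: 1.0 µM final dexamethasone stimulus | Schedule: 48 h induction, then 1 h compound, then 30 min agonist, 37 °C | Signal: Automated 10x imaging of fixed Hoechst-stained cells | Evaluation: Per-cell GR-EGFP intensity, nucleus versus surrounding cytoplasmic ring, well-averaged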
Cl transport mod = KCC2 cotransporter modulators, thallium flux, primary screen, cell-based, HEK293 KCC2, FluoZin-2 fluorescence, MLSMR; Solute carrier family 12 member 5 (Homo sapiens), Q9H2X9; KCC2 cells, thallium flux FluoZin-2 fluorescence; B-score of Tl+ flux slope (higher = more flux/activation; lower = inhibition) at 10 µM; actives 2.2% (n = 190,000); AID 1456, 2008;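 active means thallium flux slope and its plate-corrected score both differing from the plate sample mean at a set confidence after two filtering rounds, in either direction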;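 further: slope of fluorescence scaled to starting intensity during 10 to 20 s after thallium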
ROMK primary = ROMK potassium channel modulators, primary screen, cell-based, thallium flux, MLSMR library; ATP-sensitive inward rectifier potassium channel 1 (Homo sapiens), P48048; actives 2% (n = 130,000); B-score at 10 µM; Tet-inducible ROMK, thallium flux fluorescence; actives lie on both sides;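 active means signal ratio slope over the read window, or its plate-corrected B-score, at least 3 SD from the plate mean, either direction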;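 further: B-score of the F/F0 ratio slope over 7 to 12 s after thallium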
Autophagy HCS = autophagy modulators in MEF cells, primary screen, imaging, high-content, MEF GFP-LC3; MEF GFP-LC3 puncta imaging; test concentration mostly 10 µM; actives 0.98% (n = 190,000); calls only at 10 µM (by protocol);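 active means percentage of spot-positive cells more than 3 SD above its plate mean, without a fluorescence outlier flag or 80% toxicity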;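 further: spot-positive cell cutoff set from DMSO-treated cells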
Numbers without * were called inactive.

CC(=O)c1c(N2CCN(Cc3ccccc3)CC2)[nH]c(-c2ccccc2)nc1=S was read as Redox H2O2 prof 1, Dynein cargo inh -1.1, Cl transport mod 45*, ROMK primary 7.5* and Autophagy HCS inactive.
For O=c1c2ccccc2c(-c2ccccc2)nn1Cc1c(Cl)cccc1Cl the results were Redox H2O2 prof 0, Dynein cargo inh 0.057 and Autophagy HCS inactive.
CCCCNc1nc(N(C)c2ccccc2)nc(-n2ccnc2)n1 was read as Redox H2O2 prof 2, Dynein cargo inh -0.83, Cl transport mod -0.028, ROMK primary 1.2 and Autophagy HCS inactive.
For CC(C)CC(=O)N1CCN(S(C)(=O)=O)CC1 the results were Redox H2O2 prof 0, Dynein cargo inh 0.1, Cl transport mod 6.4* and Autophagy HCS inactive.
CCNC(=O)COC(=O)c1cc(C)n(-c2ccccc2)c1C was read as Redox H2O2 prof 0, Dynein cargo inh 0.086, Cl transport mod 0.14, ROMK primary 0.86 and Autophagy HCS inactive.
COc1ccc(C(=O)/C(C#N)=N/Nc2ccc([N+](=O)[O-])cc2)cc1 was read as Redox H2O2 prof 0, Dynein cargo inh -0.48, Cl transport mod -3.6*, ROMK primary 6* and Autophagy HCS inactive.
`Cc1ccc(N(CCC(=O)NC(C)(C)C)S(=O)(=O)c2ccc(C)cc2)cc1` gave Redox H2O2 prof -1, Dynein cargo inh 0.33, Cl transport mod 0.011, ROMK primary -0.0044 and Autophagy HCS active.
CCOC(=O)c1ccccc1-c1cn2cc(Cl)ccc2n1 was read as Redox H2O2 prof -2, Dynein cargo inh -0.44, Cl transport mod -0.99, ROMK primary 0.062 and Autophagy HCS inactive.
For CC(Oc1ccc(Cl)cc1Cl)C(=O)NC(=S)N1CCc2ccccc21 (stereo unspecified) the results were Redox H2O2 prof 1, Dynein cargo inh 1.2, Cl transport mod 44* and Autophagy HCS inactive.
Screening O=[N+]([O-])c1cc(-c2cnc3ccccc3n2)ccc1Oc1ccc(Cl)cc1 returned Redox H2O2 prof 2, Dynein cargo inh 0.45, Cl transport mod 0.12 and Autophagy HCS active.
`CCCCC1=C([O-])C2N=CC=CC2=[N+](c2ccccn2)C1=O` (stereo unspecified) gave Redox H2O2 prof 0, Dynein cargo inh 0.071, Cl transport mod 0.78 and Autophagy HCS inactive.
`CC12CC3CC(C)(C1)CC(C(=O)NC(=S)N1CCOCC1)(C3)C2` gave Redox H2O2 prof -5, Dynein cargo inh -0.51, Cl transport mod 5* and Autophagy HCS inactive.
Screening CC(C)c1ccc(C2CC(=O)N3CN(C)CSC3=C2C#N)cc1 (stereo unspecified) returned Redox H2O2 prof -1, Dynein cargo inh -0.43 and Autophagy HCS inactive.
Screening O=c1nc(SCc2ccc(Cl)cc2)nc(-c2ccccc2)[nH]1 returned Dynein cargo inh 0.44 and Cl transport mod -1.4.
CSc1nsc(SCC(=O)Nc2nc3ccc(C)cc3s2)n1 was read as Redox H2O2 prof 0, Dynein cargo inh 0.22, Cl transport mod 0.26 and Autophagy HCS inactive.
For C=CCn1c(=S)[nH]c2nc3c(cc2c1=O)CCCC3 the results were Redox H2O2 prof -4, Dynein cargo inh -0.16, Cl transport mod 126* and Autophagy HCS inactive.
OCCC1CN(Cc2cc(F)ccc2-n2cccn2)CCN1C1CCCC1 (stereo unspecified) was read as Dynein cargo inh -0.14 and Cl transport mod -1.
`O=C(N/N=C\c1ccc(Cl)s1)c1cccs1` gave Redox H2O2 prof 0, Dynein cargo inh 3.3, Cl transport mod 19*, ROMK primary -1.2 and Autophagy HCS inactive.
Screening COc1ccccc1/C=C/C1(C(=O)NC2CCCC2)CC(=O)N1c1ccc(F)cc1 (stereo unspecified) returned Redox H2O2 prof 0, Dynein cargo inh -0.28, Cl transport mod 0.64, ROMK primary -2.7 and Autophagy HCS inactive.
For Nc1cc2c(cc1C(=O)c1cccc(Br)c1)OCCO2 the results were Redox H2O2 prof -2, Dynein cargo inh -0.33, Cl transport mod -1.6, ROMK primary 0.011 and Autophagy HCS inactive.
O=C(O)C1CSC2(c3ccc(Br)cc3)CCC(=O)N12 (stereo unspecified) was read as Redox H2O2 prof -1, Dynein cargo inh 1.2, Cl transport mod -3, ROMK primary -0.4 and Autophagy HCS inactive.
Screening Cc1nnc(SCC(=O)c2ccc(Cl)cc2)s1 returned Redox H2O2 prof 0, Dynein cargo inh -0.084, Cl transport mod 0.1 and Autophagy HCS inactive.
For O=C(COc1ccc(Br)cc1Br)NC(=S)N1CCCc2ccccc21 the results were Redox H2O2 prof -1, Dynein cargo inh 0.63, Cl transport mod 11*, ROMK primary 1.1 and Autophagy HCS inactive.
Screening c1ccc(CCn2nnnc2C(c2cccs2)N2CCN(Cc3ccc4c(c3)OCO4)CC2)cc1 (stereo unspecified) returned Redox H2O2 prof 2, Dynein cargo inh 0.44, Cl transport mod -0.28, ROMK primary -3.1* and Autophagy HCS inactive.
CN(C)c1ccc(/C=C/C=C2/SC(=S)N(c3ccccc3)C2=O)cc1 was read as Redox H2O2 prof 2, Dynein cargo inh -2.5 and Autophagy HCS active.
Fc1ccccc1NC(=S)N/N=C/c1ccccc1Br was read as Redox H2O2 prof 1, Dynein cargo inh 2.1, Cl transport mod 6.2*, ROMK primary 0.8 and Autophagy HCS inactive.
`O=C(CCl)NC1CCCc2ccccc21` (stereo unspecified) gave Redox H2O2 prof 0, Dynein cargo inh -0.18, Cl transport mod 0.09, ROMK primary 0.048 and Autophagy HCS inactive.
For CCN(CC)CCn1c(=S)[nH]c2cc(Cl)ccc2c1=O the results were Redox H2O2 prof 0, Dynein cargo inh -0.78, Cl transport mod 25* and Autophagy HCS inactive.
Screening COc1ccc(-c2[nH]ncc2CN(C)CC2CCCCO2)cc1F (stereo unspecified) returned Redox H2O2 prof -1, Dynein cargo inh 0.035, Cl transport mod 0.23, ROMK primary 0.028 and Autophagy HCS active.
`N#C/C(=C\c1ccc(F)cc1)c1n[nH]c(Cn2cncn2)n1` gave Redox H2O2 prof 0, Dynein cargo inh 1.3, Cl transport mod -1, ROMK primary -1.1 and Autophagy HCS inactive.
